Experimental data taken from ChEMBL document CHEMBL1136949, “Regioselective synthesis and biological evaluation of bis(indolyl)methane derivatized 1,4-disubstituted 1,2,3-bistriazoles as anti-infective agents” (2009).
Active and inactive are the calls of the source. No cut-off for these calls is given here.

Each compound was assayed on Staphylococcus aureus (assay: Antibacterial activity against Staphylococcus aureus ATCC 25923 at 100 ug/mL after 24 hrs by disk diffusion method). Conditions: ATCC 25923, 24 h, read-out: DIZ.
Format: functional
Summary of the method: (§1)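 Paper-disc diffusion on Mueller Hinton agar, pH 7.4 ± 0.2 at 25 °C. Whatman No. 2 discs (5 mm) were heat-sterilized at 160 °C for 30 min, loaded with DMSO test solution at 100 µg/10 µL and dried, then laid on the agar. Plates were held 1 h in the refrigerator for diffusion, then incubated 24 h at 37 °C. Inhibition zone diameter was read in mm. DMSO served as solvent control; ciprofloxacin disc as reference.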
`COc1ccc(C(c2c(C)n(Cc3cn(Cc4ccc(Cl)cc4)nn3)c3ccccc23)c2c(C)n(Cc3cn(Cc4ccc(Cl)cc4)nn3)c3ccccc23)cc1` gave a zone of inhibition at 100 µg/mL of 16 mm.
With `Clc1ccc(Cn2cc(Cn3cc(C(c4ccccc4)c4cn(Cc5cn(Cc6ccc(Cl)cc6)nn5)c5ccc(Br)cc45)c4cc(Br)ccc43)nn2)cc1` the zone of inhibition at 100 µg/mL was 16 mm.
`COc1ccc(Cn2cc(Cn3cc(C(c4ccccc4)c4cn(Cc5cn(Cc6ccc(OC)cc6)nn5)c5ccccc45)c4ccccc43)nn2)cc1` was tested, and the zone of inhibition at 100 µg/mL was 18 mm.
For `O=C(O)c1cn(C2CC2)c2cc(N3CCNCC3)c(F)cc2c1=O` [CIPROFLOXACIN], the zone of inhibition at 100 µg/mL was 22 mm.
`Cc1c(C(c2ccccc2)c2c(C)n(Cc3cn(Cc4ccc(Cl)cc4)nn3)c3ccccc23)c2ccccc2n1Cc1cn(Cc2ccc(Cl)cc2)nn1` gave a zone of inhibition at 100 µg/mL of 17 mm.
For `Cc1c(C(c2ccc(Cl)cc2)c2c(C)n(Cc3cn(Cc4ccccc4)nn3)c3ccccc23)c2ccccc2n1Cc1cn(Cc2ccccc2)nn1`, the zone of inhibition at 100 µg/mL was 20 mm.
`COc1ccc(C(c2cn(Cc3cn(Cc4ccccc4)nn3)c3ccccc23)c2cn(Cc3cn(Cc4ccccc4)nn3)c3ccccc23)cc1` gave a zone of inhibition at 100 µg/mL of 19 mm.
With `Cc1c(C(c2ccccc2)c2c(C)n(Cc3cn(Cc4ccccc4)nn3)c3ccccc23)c2ccccc2n1Cc1cn(Cc2ccccc2)nn1` the zone of inhibition at 100 µg/mL was 20 mm.
Work on `COc1ccc(Cn2cc(Cn3cc(C(c4ccc(OC)cc4)c4cn(Cc5cn(Cc6ccc(OC)cc6)nn5)c5ccccc45)c4ccccc43)nn2)cc1` yielded a zone of inhibition at 100 µg/mL of 18 mm.
For `COc1ccc(C(c2cn(Cc3cn(Cc4ccc(Cl)cc4)nn3)c3ccccc23)c2cn(Cc3cn(Cc4ccc(Cl)cc4)nn3)c3ccccc23)cc1`, the zone of inhibition at 100 µg/mL was 16 mm.
Compound `Clc1ccc(Cn2cc(Cn3cc(C(c4ccc(Cl)cc4)c4cn(Cc5cn(Cc6ccc(Cl)cc6)nn5)c5ccccc45)c4ccccc43)nn2)cc1` has a zone of inhibition at 100 µg/mL of 20 mm.
`COc1ccc(C(c2cn(Cc3cn(Cc4ccccc4)nn3)c3ccc(Br)cc23)c2cn(Cc3cn(Cc4ccccc4)nn3)c3ccc(Br)cc23)cc1` showed a zone of inhibition at 100 µg/mL of 20 mm.
With `Brc1ccc2c(c1)c(C(c1ccccc1)c1cn(Cc3cn(Cc4ccccc4)nn3)c3ccc(Br)cc13)cn2Cc1cn(Cc2ccccc2)nn1` the zone of inhibition at 100 µg/mL was 16 mm.
For `Clc1ccc(Cn2cc(Cn3cc(C(c4ccccc4)c4cn(Cc5cn(Cc6ccc(Cl)cc6)nn5)c5ccccc45)c4ccccc43)nn2)cc1`, the zone of inhibition at 100 µg/mL was 17 mm.
`Cc1c(C(c2ccc(Cl)cc2)c2c(C)n(Cc3cn(Cc4ccc(Cl)cc4)nn3)c3ccccc23)c2ccccc2n1Cc1cn(Cc2ccc(Cl)cc2)nn1` showed a zone of inhibition at 100 µg/mL of 19 mm.
Compound `c1ccc(Cn2cc(Cn3cc(C(c4ccccc4)c4cn(Cc5cn(Cc6ccccc6)nn5)c5ccccc45)c4ccccc43)nn2)cc1` has a zone of inhibition at 100 µg/mL of 20 mm.

The compounds below were run on Escherichia coli (assay: Antibacterial activity against Escherichia coli ATCC 25922 at 100 ug/mL after 24 hrs by disk diffusion method). Conditions: not given.
Format: functional, organism-based
Summary of the method: as §1
For `COc1ccc(C(c2c(C)n(Cc3cn(Cc4ccc(Cl)cc4)nn3)c3ccccc23)c2c(C)n(Cc3cn(Cc4ccc(Cl)cc4)nn3)c3ccccc23)cc1`, the Activity was “inactive”.
With `Clc1ccc(Cn2cc(Cn3cc(C(c4ccccc4)c4cn(Cc5cn(Cc6ccc(Cl)cc6)nn5)c5ccc(Br)cc45)c4cc(Br)ccc43)nn2)cc1` the Activity was “inactive”.
`COc1ccc(Cn2cc(Cn3cc(C(c4ccccc4)c4cn(Cc5cn(Cc6ccc(OC)cc6)nn5)c5ccccc45)c4ccccc43)nn2)cc1` was tested, and the Activity was “inactive”.
In the case of `Cc1c(C(c2ccccc2)c2c(C)n(Cc3cn(Cc4ccc(Cl)cc4)nn3)c3ccccc23)c2ccccc2n1Cc1cn(Cc2ccc(Cl)cc2)nn1`, the Activity is reported as “inactive”.
`Cc1c(C(c2ccc(Cl)cc2)c2c(C)n(Cc3cn(Cc4ccccc4)nn3)c3ccccc23)c2ccccc2n1Cc1cn(Cc2ccccc2)nn1` was tested, and the Activity was “inactive”.
With `COc1ccc(C(c2cn(Cc3cn(Cc4ccccc4)nn3)c3ccccc23)c2cn(Cc3cn(Cc4ccccc4)nn3)c3ccccc23)cc1` the Activity was “inactive”.
With `Cc1c(C(c2ccccc2)c2c(C)n(Cc3cn(Cc4ccccc4)nn3)c3ccccc23)c2ccccc2n1Cc1cn(Cc2ccccc2)nn1` the Activity was “inactive”.
For `COc1ccc(Cn2cc(Cn3cc(C(c4ccc(OC)cc4)c4cn(Cc5cn(Cc6ccc(OC)cc6)nn5)c5ccccc45)c4ccccc43)nn2)cc1`, the Activity was “inactive”.
`COc1ccc(C(c2cn(Cc3cn(Cc4ccc(Cl)cc4)nn3)c3ccccc23)c2cn(Cc3cn(Cc4ccc(Cl)cc4)nn3)c3ccccc23)cc1` was tested, and the Activity was “inactive”.
For `Clc1ccc(Cn2cc(Cn3cc(C(c4ccc(Cl)cc4)c4cn(Cc5cn(Cc6ccc(Cl)cc6)nn5)c5ccccc45)c4ccccc43)nn2)cc1`, the Activity was “inactive”.
`COc1ccc(C(c2cn(Cc3cn(Cc4ccccc4)nn3)c3ccc(Br)cc23)c2cn(Cc3cn(Cc4ccccc4)nn3)c3ccc(Br)cc23)cc1` was tested, and the Activity was “inactive”.
`Brc1ccc2c(c1)c(C(c1ccccc1)c1cn(Cc3cn(Cc4ccccc4)nn3)c3ccc(Br)cc13)cn2Cc1cn(Cc2ccccc2)nn1` was tested, and the Activity was “inactive”.
With `Clc1ccc(Cn2cc(Cn3cc(C(c4ccccc4)c4cn(Cc5cn(Cc6ccc(Cl)cc6)nn5)c5ccccc45)c4ccccc43)nn2)cc1` the Activity was “inactive”.
For `Cc1c(C(c2ccc(Cl)cc2)c2c(C)n(Cc3cn(Cc4ccc(Cl)cc4)nn3)c3ccccc23)c2ccccc2n1Cc1cn(Cc2ccc(Cl)cc2)nn1`, the Activity was “inactive”.
`c1ccc(Cn2cc(Cn3cc(C(c4ccccc4)c4cn(Cc5cn(Cc6ccccc6)nn5)c5ccccc45)c4ccccc43)nn2)cc1` was tested, and the Activity was “inactive”.

What follows are compounds tested on Candida albicans (assay: Antifungal activity against Candida albicans ATCC 10231 at 100 ug/mL after 24 hrs by disk diffusion method). Conditions: ATCC 10231, 24 h, read-out: DIZ.
Format: functional
Summary of the method: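 Disc diffusion as for the antibacterial test, on agar medium of glucose, peptone and Sabouraud dextrose agar in distilled water, pH 5.5 ± 0.2 at 25 °C. Sterilized 5 mm paper discs were loaded with DMSO test solution at 100 µg/10 µL and dried. Plates were held 1 h refrigerated, then incubated 24 h at 37 °C. Zone of inhibition was measured in mm.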
`COc1ccc(C(c2c(C)n(Cc3cn(Cc4ccc(Cl)cc4)nn3)c3ccccc23)c2c(C)n(Cc3cn(Cc4ccc(Cl)cc4)nn3)c3ccccc23)cc1` was tested, and the zone of inhibition at 100 µg/mL was 20 mm.
In the case of `CC(=O)N1CCN(c2ccc(OCC3COC(Cn4ccnc4)(c4ccc(Cl)cc4Cl)O3)cc2)CC1` (configuration not stated) [KETOCONAZOLE], the zone of inhibition at 100 µg/mL is reported as 24 mm.
`Clc1ccc(Cn2cc(Cn3cc(C(c4ccccc4)c4cn(Cc5cn(Cc6ccc(Cl)cc6)nn5)c5ccc(Br)cc45)c4cc(Br)ccc43)nn2)cc1` was tested, and the zone of inhibition at 100 µg/mL was 21 mm.
With `COc1ccc(Cn2cc(Cn3cc(C(c4ccccc4)c4cn(Cc5cn(Cc6ccc(OC)cc6)nn5)c5ccccc45)c4ccccc43)nn2)cc1` the zone of inhibition at 100 µg/mL was 16 mm.
For `Cc1c(C(c2ccccc2)c2c(C)n(Cc3cn(Cc4ccc(Cl)cc4)nn3)c3ccccc23)c2ccccc2n1Cc1cn(Cc2ccc(Cl)cc2)nn1`, the zone of inhibition at 100 µg/mL was 19 mm.
For `Cc1c(C(c2ccc(Cl)cc2)c2c(C)n(Cc3cn(Cc4ccccc4)nn3)c3ccccc23)c2ccccc2n1Cc1cn(Cc2ccccc2)nn1`, the zone of inhibition at 100 µg/mL was 18 mm.
For `COc1ccc(C(c2cn(Cc3cn(Cc4ccccc4)nn3)c3ccccc23)c2cn(Cc3cn(Cc4ccccc4)nn3)c3ccccc23)cc1`, the zone of inhibition at 100 µg/mL was 17 mm.
`Cc1c(C(c2ccccc2)c2c(C)n(Cc3cn(Cc4ccccc4)nn3)c3ccccc23)c2ccccc2n1Cc1cn(Cc2ccccc2)nn1` showed a zone of inhibition at 100 µg/mL of 16 mm.
`COc1ccc(Cn2cc(Cn3cc(C(c4ccc(OC)cc4)c4cn(Cc5cn(Cc6ccc(OC)cc6)nn5)c5ccccc45)c4ccccc43)nn2)cc1` showed a zone of inhibition at 100 µg/mL of 16 mm.
`COc1ccc(C(c2cn(Cc3cn(Cc4ccc(Cl)cc4)nn3)c3ccccc23)c2cn(Cc3cn(Cc4ccc(Cl)cc4)nn3)c3ccccc23)cc1` showed a zone of inhibition at 100 µg/mL of 21 mm.
In the case of `Clc1ccc(Cn2cc(Cn3cc(C(c4ccc(Cl)cc4)c4cn(Cc5cn(Cc6ccc(Cl)cc6)nn5)c5ccccc45)c4ccccc43)nn2)cc1`, the zone of inhibition at 100 µg/mL is reported as 16 mm.
`COc1ccc(C(c2cn(Cc3cn(Cc4ccccc4)nn3)c3ccc(Br)cc23)c2cn(Cc3cn(Cc4ccccc4)nn3)c3ccc(Br)cc23)cc1` was tested, and the zone of inhibition at 100 µg/mL was 16 mm.
`Brc1ccc2c(c1)c(C(c1ccccc1)c1cn(Cc3cn(Cc4ccccc4)nn3)c3ccc(Br)cc13)cn2Cc1cn(Cc2ccccc2)nn1` was tested, and the zone of inhibition at 100 µg/mL was 21 mm.
In the case of `Clc1ccc(Cn2cc(Cn3cc(C(c4ccccc4)c4cn(Cc5cn(Cc6ccc(Cl)cc6)nn5)c5ccccc45)c4ccccc43)nn2)cc1`, the zone of inhibition at 100 µg/mL is reported as 20 mm.
With `Cc1c(C(c2ccc(Cl)cc2)c2c(C)n(Cc3cn(Cc4ccc(Cl)cc4)nn3)c3ccccc23)c2ccccc2n1Cc1cn(Cc2ccc(Cl)cc2)nn1` the zone of inhibition at 100 µg/mL was 18 mm.
For `c1ccc(Cn2cc(Cn3cc(C(c4ccccc4)c4cn(Cc5cn(Cc6ccccc6)nn5)c5ccccc45)c4ccccc43)nn2)cc1`, the zone of inhibition at 100 µg/mL was 16 mm.
